ChEMBL document CHEMBL1687778, “Genetic determinants involved in the susceptibility of Pseudomonas aeruginosa to beta-lactam antibiotics” (2010)

What was measured:
Assay type in all cases: functional
Pseudomonas aeruginosa [1] = assay: Antimicrobial activity against Pseudomonas aeruginosa PA14 PA4550 harboring fimU mutant gene by Etest method
Outline: (§1)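 Etest MIC. Overnight LB cultures at 37°C were diluted in sterile 0.85% NaCl to about 1 × 10^7 CFU/ml. 100 µl was spread on Mueller-Hinton agar, one strip was placed per plate, and plates were incubated at 37°C for 18 h. Equal cell numbers were seeded per plate, and results were verified in triplicate. PA14 wild type was included in each set as a susceptibility control.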

Pseudomonas aeruginosa [2] = assay: Antimicrobial activity against Pseudomonas aeruginosa PA14 PA5005 harboring mutation in putative carbamoyltransferase by Etest method; outline: as §1
Pseudomonas aeruginosa [3] = assay: Antimicrobial activity against Pseudomonas aeruginosa PA14 PA5000 harboring wapR mutant gene by Etest method; outline: as §1
Pseudomonas aeruginosa [4] = assay: Antimicrobial activity against Pseudomonas aeruginosa PA14 PA3520 harboring mutation in putative periplasmic metal-binding protein by Etest method; outline: as §1
Pseudomonas aeruginosa [5] = assay: Antimicrobial activity against Pseudomonas aeruginosa PA14 PA2487 harboring mutation in hypothetical protein by Etest method
Outline: (§2)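 Overnight LB cultures (37°C) diluted in sterile 0.85% NaCl to about 1 × 10^7 CFU/ml. 100 µl spread on Mueller-Hinton agar, one Etest strip per plate, 18 h at 37°C. Ceftazidime, imipenem and meropenem tested. Wild-type PA14 plate included in each set. Each mutant verified in triplicate.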

Pseudomonas aeruginosa [6] = assay: Antimicrobial activity against Pseudomonas aeruginosa PA14 PA3259 harboring mutation in conserved hypothetical protein by Etest method; outline: as §1
Pseudomonas aeruginosa [7] = assay: Antimicrobial activity against Pseudomonas aeruginosa PA14 PA2621 harboring clpS mutant gene by Etest method; outline: as §2
Pseudomonas aeruginosa [8] = assay: Antimicrobial activity against Pseudomonas aeruginosa PA14 PA4007 harboring proA mutant gene by Etest method; outline: as §1
Pseudomonas aeruginosa [9] = assay: Antimicrobial activity against Pseudomonas aeruginosa PA14 PA14_07490/07510 harboring mutation in intergenic region by Etest method; outline: as §2
Pseudomonas aeruginosa [10] = assay: Antimicrobial activity against Pseudomonas aeruginosa PA14 PA5366 harboring pstB mutant gene by Etest method; outline: as §1
Pseudomonas aeruginosa [11] = assay: Antimicrobial activity against Pseudomonas aeruginosa PA14 PA3141 harboring wbpM mutant gene by Etest method; outline: as §2
Pseudomonas aeruginosa [12] = assay: Antimicrobial activity against Pseudomonas aeruginosa PA14 PA1553 harboring mutation in putative cytochrome c oxidase, cbb3 type, subunit II by Etest method; outline: as §2
Pseudomonas aeruginosa [13] = assay: Antimicrobial activity against Pseudomonas aeruginosa PA14 PA0401 harboring mutation in Noncatalytic dihydroorotase-like protein by Etest method; outline: as §2
Pseudomonas aeruginosa [14] = assay: Antimicrobial activity against Pseudomonas aeruginosa PA14 PA4748 harboring tpiA mutant gene by Etest method; outline: as §1
Pseudomonas aeruginosa [15] = assay: Antimicrobial activity against Pseudomonas aeruginosa PA14 PA3704 harboring wspE mutant gene by Etest method; outline: as §1
Pseudomonas aeruginosa [16] = assay: Antimicrobial activity against Pseudomonas aeruginosa PA14 PA2023 harboring galU mutant gene by Etest method; outline: as §2
Pseudomonas aeruginosa [17] = assay: Antimicrobial activity against Pseudomonas aeruginosa PA14 PA1011 harboring mutation in putative lipoprotein by Etest method; outline: as §2
Pseudomonas aeruginosa [18] = assay: Antimicrobial activity against Pseudomonas aeruginosa PA14 PA3433 harboring mutation in putative transcriptional regulator, LysR family by Etest method; outline: as §1
Pseudomonas aeruginosa [19] = assay: Antimicrobial activity against Pseudomonas aeruginosa PA14 PA2970 harboring rpmF mutant gene by Etest method; outline: as §2
Pseudomonas aeruginosa [20] = assay: Antimicrobial activity against Pseudomonas aeruginosa PA14 PA4527 harboring pilC mutant gene by Etest method; outline: as §1
Pseudomonas aeruginosa [21] = assay: Antimicrobial activity against Pseudomonas aeruginosa PA14 PA4753 harboring mutation in putative RNA-binding protein by Etest method; outline: as §1
Pseudomonas aeruginosa [22] = assay: Antimicrobial activity against Pseudomonas aeruginosa PA14 PA5038 harboring aroB mutant gene by Etest method; outline: as §1
Pseudomonas aeruginosa [23] = assay: Antimicrobial activity against Pseudomonas aeruginosa PA14 PA0011 harboring mutation in putative 2-OH-lauroyltransferase by Etest method; outline: as §2
Pseudomonas aeruginosa [24] = assay: Antimicrobial activity against Pseudomonas aeruginosa PA14 PA0908 harboring mutation in hypothetical protein by Etest method; outline: as §2
Pseudomonas aeruginosa [25] = assay: Antimicrobial activity against Pseudomonas aeruginosa PA14 PA0402 harboring pyrB mutant gene by Etest method; outline: as §2
Pseudomonas aeruginosa [26] = assay: Antimicrobial activity against Pseudomonas aeruginosa PA14 PA3649 harboring mutation in putative membrane-associated zinc metalloprotease by Etest method; outline: as §1
Pseudomonas aeruginosa [27] = assay: Antimicrobial activity against Pseudomonas aeruginosa PA14 PA4005 harboring mutation in conserved hypothetical protein by Etest method; outline: as §1
Pseudomonas aeruginosa [28] = assay: Antimicrobial activity against Pseudomonas aeruginosa PA14 PA5130 harboring mutation in putative rhodanese-like domain protein by Etest method; outline: as §1
Pseudomonas aeruginosa [29] = assay: Antimicrobial activity against Pseudomonas aeruginosa PA14 PA0427 harboring oprM mutant gene by Etest method; outline: as §2
Pseudomonas aeruginosa [30] = assay: Antimicrobial activity against Pseudomonas aeruginosa PA14 PA4946 harboring mutL mutant gene by Etest method; outline: as §1
Pseudomonas aeruginosa [31] = assay: Antimicrobial activity against Pseudomonas aeruginosa PA14 PA3620 harboring mutS mutant gene by Etest method; outline: as §1
Pseudomonas aeruginosa [32] = assay: Antimicrobial activity against Pseudomonas aeruginosa PA14 PA4459 harboring mutation in Conserved hypothetical protein by Etest method; outline: as §1
Pseudomonas aeruginosa [33] = assay: Antimicrobial activity against Pseudomonas aeruginosa PA14 PA2963 harboring mutation in putative aminodeoxychorismate lyase by Etest method; outline: as §2
Pseudomonas aeruginosa [34] = assay: Antimicrobial activity against Pseudomonas aeruginosa PA14 PA3800 harboring mutation in conserved hypothetical protein by Etest method; outline: as §1
Pseudomonas aeruginosa [35] = assay: Antimicrobial activity against wild type Pseudomonas aeruginosa PA14 by Etest method; outline: as §1
Pseudomonas aeruginosa [36] = assay: Antimicrobial activity against Pseudomonas aeruginosa PA14 PA0764 harboring mucB mutant gene by Etest method; outline: as §2
Pseudomonas aeruginosa [37] = assay: Antimicrobial activity against Pseudomonas aeruginosa PA14 PA5001 harboring mutation in conserved hypothetical protein by Etest method; outline: as §1
Pseudomonas aeruginosa [38] = assay: Antimicrobial activity against Pseudomonas aeruginosa PA14 PA0766 harboring mucD mutant gene by Etest method; outline: as §2
Pseudomonas aeruginosa [39] = assay: Antimicrobial activity against Pseudomonas aeruginosa PA14 PA2128 harboring cupA1 mutant gene by Etest method; outline: as §2
Pseudomonas aeruginosa [40] = assay: Antimicrobial activity against Pseudomonas aeruginosa PA14 PA3818 harboring suhB mutant gene by Etest method; outline: as §1
Pseudomonas aeruginosa [41] = assay: Antimicrobial activity against Pseudomonas aeruginosa PA14 PA5002 harboring mutation in hypothetical protein by Etest method; outline: as §1
Pseudomonas aeruginosa [42] = assay: Antimicrobial activity against Pseudomonas aeruginosa PA14 PA5192 harboring pckA mutant gene by Etest method; outline: as §1
Pseudomonas aeruginosa [43] = assay: Antimicrobial activity against Pseudomonas aeruginosa PA14 PA4402 harboring argJ mutant gene by Etest method; outline: as §1
Pseudomonas aeruginosa [44] = assay: Antimicrobial activity against Pseudomonas aeruginosa PA14 PA5288 harboring glnK mutant gene by Etest method; outline: as §1
Pseudomonas aeruginosa [45] = assay: Antimicrobial activity against Pseudomonas aeruginosa PA14 PA14_43090 harboring mutation in hypothetical protein by Etest method; outline: as §2
Pseudomonas aeruginosa [46] = assay: Antimicrobial activity against Pseudomonas aeruginosa PA14 PA3978 harboring mutation in hypothetical protein by Etest method; outline: as §1
Pseudomonas aeruginosa [47] = assay: Antimicrobial activity against Pseudomonas aeruginosa PA14 PA0503 harboring mutation in Putative biotin synthesis protein BioC by Etest method; outline: as §2
Pseudomonas aeruginosa [48] = assay: Antimicrobial activity against Pseudomonas aeruginosa PA14 PA0958 harboring oprD mutant gene by Etest method; outline: as §2

Measured: MIC

C[C@@H](O)[C@H]1C(=O)N2C(C(=O)O)=C(SCCNC=N)C[C@H]12 [IMIPENEM ANHYDROUS]
0.25 µg/mL: Pseudomonas aeruginosa [2] | Pseudomonas aeruginosa [10] | Pseudomonas aeruginosa [26] | Pseudomonas aeruginosa [32] | Pseudomonas aeruginosa [33] | Pseudomonas aeruginosa [36] | Pseudomonas aeruginosa [38] | Pseudomonas aeruginosa [44]
1 µg/mL: Pseudomonas aeruginosa [12]
2 µg/mL: Pseudomonas aeruginosa [48]
0.19 µg/mL: Pseudomonas aeruginosa [8] | Pseudomonas aeruginosa [18] | Pseudomonas aeruginosa [28] | Pseudomonas aeruginosa [47]
1.5 µg/mL: Pseudomonas aeruginosa [24]
0.064 µg/mL: Pseudomonas aeruginosa [27]
0.5 µg/mL: Pseudomonas aeruginosa [1] | Pseudomonas aeruginosa [3] | Pseudomonas aeruginosa [4] | Pseudomonas aeruginosa [5] | Pseudomonas aeruginosa [6] | Pseudomonas aeruginosa [9] | Pseudomonas aeruginosa [11] | Pseudomonas aeruginosa [15] | Pseudomonas aeruginosa [17] | Pseudomonas aeruginosa [19] | Pseudomonas aeruginosa [21] | Pseudomonas aeruginosa [35]
0.094 µg/mL: Pseudomonas aeruginosa [16] | Pseudomonas aeruginosa [46]
0.38 µg/mL: all other assays above
